Bioassay records deposited in PubChem BioAssay by Broad Institute.
This is a sample that favours compounds with a hit; in the whole collection about 2.3% have one here.
Cneo AK release = Cryptococcus neoformans cell lysis inducers, primary screen, AK release luminescence, single concentration; 360,000 compounds, 0.2% hits; C. neoformans lysis, adenylate kinase release luminescence, 4 h; normalised: neutral wells 0, clomiphene wells 100; lysis activity, % at 15 µM;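 active = mean lysis activity across replicates of at least 80%, whatever share of replicates individually reach that level; inactive = mean lysis activity below 80%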
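Material: C. neoformans cells | Amount: Yeast cell density of 5 × 10^6 cells/mL | Medium: Fresh YPD growth medium | Dosing: Single dose | Times: Static 4 h at 37 °C with compound, 1 h detection | Detection: AK luminescence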
Statin myotox sup = suppressors of statin myotoxicity in C2C12 myotubes, primary screen, cell-based, single point, plate reader | C2C12 myotubes + simvastatin, ATP luminescence, 48 h; scaled: DMSO 0, geranylgeraniol control 100 | rescue of ATP level, % at 7.49 µM | 330,000 compounds, 0.78% hits | AID 602340, 2012;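 active = mean ATP rescue above about 67%, or every replicate alone reaching that limit, limit read from the data, passing the limit was not always enough; inconclusive = no clear call, values can overlap the other calls; inactive = mean under the limit and some replicate under it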;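 note: myotubes were challenged with 10 µM simvastatin during compound exposure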
DENV2 CPE rescue = inhibitors of DENV2 cytopathic effect, primary screen, cell-based, plate reader, single concentration; DENV2-infected cells, cytopathic effect rescue; CPE inhibition, % at 9.99 µM; 350,000 compounds, 1.7% hits; AID 651640, 2012; in the data active = CPE inhibition above about 20%, passing the limit was not always enough; inconclusive = no clear call, values can overlap the other calls; tested in BHK-21 cells
CFTR F508del cor = F508del CFTR correction, initial screen, CFBE line, single point; CFBE cells, YFP halide quenching; stimulated with forskolin plus potentiator P3; % fluorescence drop versus neutral controls; 350,000 compounds, 0.36% hits; activity (quench increase), % at 7.58 µM; AID 720511, 2013;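 active = mean added fluorescence quench of at least 8% versus neutral control, with both replicates also reaching 8%; inconclusive = only one of the mean or replicate conditions met; inactive = mean below 8% and not both replicates reaching 8%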;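 note: cells transiently co-express mutant CFTR-F508del with the halide-sensitive YFP; corrector assay measuring rescue of mutant channel to the surface after 24 h compound exposure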
ERp5 block = inhibitors of ERp5-driven insulin aggregation, primary screen, biochemical, turbidity, absorbance 650 nm, single point | Protein disulfide-isomerase A6 (Homo sapiens), Q15084 | AID 651711, 2012 | 90 min | 350,000 compounds, 0.05% hits | inhibition, % at 9.99 µM;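 active = mean replicate inhibition above about 25%, with every replicate also reaching it, limit read from the data, passing the limit was not always enough; inconclusive = only one of those two criteria met; inactive = neither criterion met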
Target sequence (Q15084 whole entry, looked up): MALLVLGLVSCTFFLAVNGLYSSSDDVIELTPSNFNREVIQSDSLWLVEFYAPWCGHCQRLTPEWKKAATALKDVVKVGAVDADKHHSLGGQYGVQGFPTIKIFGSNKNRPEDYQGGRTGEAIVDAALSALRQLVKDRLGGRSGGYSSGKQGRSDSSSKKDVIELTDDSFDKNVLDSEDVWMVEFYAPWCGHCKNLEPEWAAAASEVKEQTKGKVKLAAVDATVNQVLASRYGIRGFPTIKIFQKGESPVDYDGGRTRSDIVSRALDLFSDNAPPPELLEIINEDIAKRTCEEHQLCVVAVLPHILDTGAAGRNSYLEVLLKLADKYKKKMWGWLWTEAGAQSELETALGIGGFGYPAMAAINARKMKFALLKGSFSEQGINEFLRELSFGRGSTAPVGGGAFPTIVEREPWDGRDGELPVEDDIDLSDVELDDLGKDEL
PDI inh = inhibitors of human PDI, primary screen, biochemical, turbidity, single point, plate reader. Protein disulfide-isomerase (Homo sapiens), P07237. PDI insulin aggregation turbidity, A650, 90 min. inhibition, % at 10 µM. 350,000 compounds, 0.052% hits. AID 588391, 2011;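 active = mean inhibition across replicates of 30% or more, whatever share of single replicates reach that level; inconclusive = mean inhibition below 30% while every single replicate reaches 30%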
Numbers stand for hits; . = inactive; ? = inconclusive; / = no result given; ! = not confirmed by another sample.

SMILES | Cneo AK release | Statin myotox sup | DENV2 CPE rescue | CFTR F508del cor | ERp5 block | PDI inh
C[C@@H]1CN([C@@H](C)CO)C(=O)c2cc(C#CCc3ccccc3)cnc2O[C@H]1CN(C)C(=O)C1CCC1 | . | . | . | . | . | /
O=S(=O)(N[C@H]1CC[C@H](CCn2cc(-c3cccnc3)nn2)O[C@@H]1CO)c1ccccc1 | . | . | 29 | . | . | /
CCn1cc(C(=O)NCCc2ccc(Cl)cc2)c(=O)c2cc(S(=O)(=O)N(C)C)ccc21 | . | . | . | . | . | .
C[C@H](CO)N1C[C@H](C)[C@@H](CN(C)C(=O)Nc2ccc(F)cc2)OCCCC[C@H](C)Oc2ccc(NS(C)(=O)=O)cc2C1=O | . | / | . | . | . | /
COc1ccc(NC(=O)C(=O)NCC(c2ccco2)N2CCc3ccccc32)cc1 (stereo not given) | . | . | / | / | / | .
N#Cc1sc2nc3c(c(-c4ccco4)c2c1N)CCCC3 | . | 97.6 | / | / | / | .
CC[n+]1c(/C=C2\Sc3ccccc3N2C)ccc2cccc(C)c21 | . | / | . | 18 | . | .
Cn1c(CSc2nc3ccccc3s2)nc2ccccc21 | . | . | / | / | / | .
OC[C@@H]1CC[C@@H]2O[C@H](CCc3ccc(-c4ccc(F)cc4)cc3)[C@@H](n3cc(C4CC4)nn3)C[C@@H]2O1 | / | / | . | . | . | /
Cn1c(=O)c2c(ncn2CC(=O)OCC(=O)NC2CCCc3ccccc32)n(C)c1=O (stereo not given) | . | 88 | / | / | / | .
CCCC(=O)N1CC2(CN(C(=O)C3CC3)C2)c2c(n(C)c3cc(OC)ccc23)[C@H]1CO | / | / | . | . | . | /
CN(C)c1nc(Oc2ccc(C(=O)OCC(=O)Nc3ccccc3)cc2)nc(N(C)C)n1 | . | 119 | / | / | / | .
COCCCNC(=O)C[C@@H]1C[C@@]2(C(=O)OC)CC(C)(C)CC=C2N(Cc2ccco2)C1=O | / | / | 21 | . | . | /
NC(=O)c1ccsc1NC(=O)COC(=O)[C@@H]1CCCN1C(=O)c1cccs1 | / | / | 122 | . | . | .
COc1cccc(C(=O)Nc2ccc3c(c2)OC[C@@H](C)NC[C@H](C)[C@H](OC)CN(C)C3=O)c1 | / | / | . | . | . | /
COc1cc(/C=C/C(=O)NC(=O)c2ccccc2O)ccc1OC(C)=O | . | . | 73 | . | . | /
CC(=O)Nc1cnc(-c2ccccc2C(C)=O)cn1 | . | . | . | . | . | .
CC1CCN(c2ccc(NC(=O)c3ccc([N+](=O)[O-])o3)cc2)CC1 | . | 83 | . | . | . | .
C/C=C/c1cnc2c(c1)C(=O)N([C@@H](C)CO)C[C@@H](C)[C@@H](CN(C)C(=O)Nc1ccc(F)cc1)O2 | . | . | . | . | . | /
COCC#Cc1cnc2c(c1)C(=O)N([C@H](C)CO)C[C@@H](C)[C@H](CN(C)C(=O)NC1CCCC1)O2 | . | . | . | . | 59 | /
CC(=O)Nc1nc2n(n1)C(c1ccc(F)cc1)C=C(c1ccccc1)N2 (stereo not given) | . | 133 | / | / | / | .
COCC(=O)N(C)C[C@H]1Oc2ncc(C#Cc3ccc(OC)cc3)cc2C(=O)N([C@@H](C)CO)C[C@H]1C | . | . | . | . | . | /
CN(C)CCCNC(=O)C[C@H]1CC[C@H]2[C@@H](COC[C@H](O)CN2S(=O)(=O)c2ccc(F)cc2)O1 | . | . | . | . | . | /
COCC(=O)Nc1ccc2c(c1)C(=O)N(C)C[C@@H](OC)[C@@H](C)CN(C(=O)c1cnccn1)[C@@H](C)CO2 | . | . | . | . | . | /
CC1CCC(CN2CCN=C2Nc2ccccc2)CC1 (stereo not given) | . | . | 40 | . | . | .
SMILES | Cneo AK release | Statin myotox sup | DENV2 CPE rescue | CFTR F508del cor | ERp5 block | PDI inh
C[C@@H]1CN([C@H](C)CO)C(=O)Cc2cc(NS(=O)(=O)c3ccc(F)cc3)ccc2O[C@H]1CN(C)Cc1ccc(Cl)c(Cl)c1 | / | 83.0 | / | . | / | /
O=C(C[C@H]1CC[C@H]2[C@@H](COC[C@@H](O)CN2C(=O)c2ccccc2)O1)NCc1cccc(F)c1 | . | . | . | . | . | /
NC1=NC(=O)/C(=C/c2ccc(Br)cc2)S1 | . | . | . | . | . | .
COc1cccc(CNC(=O)CSc2nc3ccc(C)cc3[nH]2)c1 | . | . | . | 8.4 | . | .
O=S(=O)(c1ccccc1)N1CC2(C1)[C@H](c1ccccc1)[C@@H](CO)N2CC1CCOCC1 | / | / | 36 | . | . | /
CC(C)SCc1cc(N2CCCC2)nc(-c2ccccc2)n1 | / | / | 26 | . | . | .
C[C@H]1CN([C@@H](C)CO)C(=O)c2cc(NC(=O)Cc3cn(C)c4ccccc34)ccc2O[C@H]1CN(C)C(=O)Nc1ccc2c(c1)OCO2 | . | . | 28 | . | . | /
CCNC(=O)C[C@H]1CC[C@H]2[C@@H](COC[C@H](O)CN2C(=O)Nc2cccc(OC)c2)O1 | . | . | . | . | / | /
CSCc1cc(N2CCCC2)nc(-c2ccccc2)n1 | / | / | . | . | . | .
Cc1cccc2cc3c(nc12)SC(=NCC1CCCO1)N(Cc1ccco1)C3 (stereo not given) | . | / | / | / | / | .
Cc1noc(C)c1NC(=O)N(C)C[C@@H]1Oc2ccc(NS(=O)(=O)c3ccccc3)cc2CC(=O)N([C@@H](C)CO)C[C@@H]1C | . | . | . | . | . | /
CCn1cc(C(=O)NC(C)CCc2ccccc2)c(=O)c2cc(S(=O)(=O)N(C)C)ccc21 (stereo not given) | . | . | 51 | . | . | .
CCCNC(=O)c1ccc(N2CCC3(CC2)CC(c2cccc(Br)c2)=NO3)c(NC(=O)c2cccc(OC)c2)c1 | . | 142 | . | . | . | .
CC(=O)c1cccc(NC(=O)N2CCCC2C(=O)Nc2cc(C)ccc2C)c1 (stereo not given) | . | 115 | / | / | / | .
COc1cccc(S(=O)(=O)Nc2ccc3c(c2)[C@@H]2C[C@H](CC(=O)NCc4ccccc4F)O[C@H](CO)[C@@H]2O3)c1 | . | . | . | . | . | /
C[C@H]1CCCCO[C@H](CN(C)S(=O)(=O)c2ccc(Cl)cc2)[C@@H](C)CN([C@@H](C)CO)C(=O)c2cc(NS(=O)(=O)c3cccs3)ccc2O1 | 89.1 | / | ? | . | . | /
COc1cccc(NC(=O)N[C@@H]2CC[C@@H](CC(=O)N3CCOCC3)O[C@H]2CO)c1 | . | . | . | . | . | /
CC(C)CC#Cc1cnc2c(c1)C(=O)N([C@@H](C)CO)C[C@@H](C)[C@H](CN(C)C(=O)C1CCOCC1)O2 | . | . | . | . | . | /
Cc1nn(Cc2ccccc2Cl)c2sc(C(=O)NCc3ccc4c(c3)OCO4)cc12 | . | 126 | / | / | / | .
